# A selection: hits, their analogues and other compounds. The true share with any hit is near 3%.
# Ecoli rRNA inh = inhibitors of bacterial rRNA selective over humanized ribosomes; E. coli WT GFP vs humanized-ribosome RFP mutants, fluorescence, 24 h; stronger effect = lower value; DMSO median 0, no signal -100; GFP signal change (wild-type ribosome), % (concentration not given with the values); 350,000 compounds, 1.6% hits;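 active means significant combined selectivity score with lowered wild-type GFP, culture density cut under 30%, mutant RFP and density less affected; inactive means any of these conditions unmet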
# Cneo AK release = causes C. neoformans cell lysis; adenylate kinase release luminescence, 4 h; normalised: neutral wells 0, clomiphene wells 100; lysis activity, % at 15 µM; 360,000 compounds, 0.2% hits; AID 651654;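 active means mean lysis activity across replicates of at least 80%, whatever share of replicates individually reach that level; inactive means mean lysis activity below 80%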
#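 Test system: log-phase Cryptococcus neoformans yeast cells. Input: 5 × 10^6 yeast cells/mL. Medium: fresh YPD growth medium. Doses: single dose. Incubation: static 4 h at 37 °C with compound, 1 h detection. Measured by: luminescent adenylate kinase detection reagent. Read-out: signal increase indicating cell lysis. Benchmarks: Clomiphene.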
# C2C12 statin = suppressors of simvastatin-induced myotoxicity in C2C12 myotubes; ATP luminescence, 48 h; scaled: DMSO 0, geranylgeraniol control 100; rescue of ATP level, % at 7.49 µM; 330,000 compounds, 0.78% hits; AID 602340;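 active means mean ATP rescue above about 67%, or every replicate alone reaching that limit, limit read from the data, passing the limit was not always enough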;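 further: myotubes were challenged with 10 µM simvastatin during compound exposure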
# PGC1a acetyl inh = modulators of PGC1a acetylation. U2OS PGC1a acetylation, AlphaScreen anti-acetyl-lysine; with virally co-expressed GCN5 acetyltransferase. inhibition, % at 15.6 µM. 350,000 compounds, 0.17% hits. AID 651687;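 active means every replicate shows inhibition of at least 40%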;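 further: 0% = neutral control wells and 100% = positive control wells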
# SIRT5 block = blocks human SIRT5 desuccinylation of peptide; Purified SirT5, succinyl-peptide AMC, trypsin-coupled fluorescence; AID 652115; 330,000 compounds, 1.1% hits; Q9NXA8; inhibition, % at 15 µM; in the data active means inhibition above about 15%
# Target sequence (Q9NXA8 whole entry, looked up): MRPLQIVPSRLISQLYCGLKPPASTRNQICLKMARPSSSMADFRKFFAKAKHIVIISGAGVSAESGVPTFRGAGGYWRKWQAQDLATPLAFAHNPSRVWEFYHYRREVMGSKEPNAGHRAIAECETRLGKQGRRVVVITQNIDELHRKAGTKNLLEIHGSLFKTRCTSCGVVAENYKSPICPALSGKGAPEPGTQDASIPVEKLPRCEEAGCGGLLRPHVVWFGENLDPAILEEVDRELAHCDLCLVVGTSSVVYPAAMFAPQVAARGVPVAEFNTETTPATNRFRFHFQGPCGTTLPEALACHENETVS
# S100A4 inh HTS = S100A4-myosin IIA interaction inhibition | S100A4/TAMRA-MyoIIA peptide fluorescence polarization | inhibition, % at 10.7 µM | 360,000 compounds, 0.14% hits;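 active means mean inhibition of at least 70% across replicates, with every replicate also reaching that level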
# Target sequence (P26447 whole entry, looked up): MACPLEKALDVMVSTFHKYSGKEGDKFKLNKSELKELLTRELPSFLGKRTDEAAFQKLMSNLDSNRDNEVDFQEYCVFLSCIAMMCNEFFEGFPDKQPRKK
#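 Material: S100A4 monomer protein | Medium: HEPES pH 7.2 with CaCl2, KCl, NaCl, DTT, Triton | Reagent: Labelled myosin peptide probe, 5 nM | Doses: One dose per compound | Times: 5 min incubation before reading | Benchmarks: Neutral control DMSO, positive control TFP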
# * hit, by the source's call; / = no result given; + = active, no number.
SMILES,Ecoli rRNA inh,Cneo AK release,C2C12 statin,PGC1a acetyl inh,SIRT5 block,S100A4 inh HTS
Cc1cccc(N2CCN(C(=O)CCc3nc4ccccc4[nH]3)CC2C)c1 (centres undefined),5.2,8.0,-5.7,/,16.9*,-2.8
C[C@H](CO)N1C[C@H](C)[C@@H](CN(C)Cc2ccc(Oc3ccccc3)cc2)Oc2ccc(NC(=O)Nc3ccccc3)cc2C1=O,-0.3,44.1,-9.9,-3.1,10.5,21.3
COc1ccccc1-c1c(C)nn2c(N3CCC4(CC3)OCCO4)cc(C)nc12,/,6.1,85.3*,-12.8,/,/
Cc1ccc(S(=O)(=O)N(C)C[C@H]2OCCCC[C@@H](C)Oc3ccc(NS(=O)(=O)c4ccccc4)cc3C(=O)N([C@@H](C)CO)C[C@H]2C)cc1,-1.3,1.3,9.6,-10.5,21.7*,-4.0
C[C@@H]1CCCCO[C@H](CN(C)S(=O)(=O)c2ccccc2)[C@H](C)CN([C@@H](C)CO)C(=O)c2cc(NS(=O)(=O)c3ccccc3)ccc2O1,-5.5,52.2,/,-18.1,10.2,-4.5
CN(/N=C/Cc1nnnn1-c1ccc(Cl)cc1)c1ccccc1,-21.6*,/,/,/,-1.2,8.0
Cc1ccc(NC(=O)N(C2=NCC(C)S2)c2ccccc2)cc1 (centres undefined),/,-1.0,1.7,/,/,/
CC(C)NC(=O)Nc1ccc2c(c1)C(=O)N(C)[C@H]1CC[C@H](CC(=O)Nc3ccccc3Cl)O[C@@H]1CO2,-10.4,0.3,20.4,1.6,-1.6,-37.2
C[C@H](CO)N1C[C@H](C)[C@@H](CN(C)Cc2ccc(-c3ccccc3)cc2)Oc2cc(C#CC(C)(C)O)ccc2S1(=O)=O,-0.6,2.9,-81.0,0.3,-3.1,0.9
C[C@@H]1CN([C@@H](C)CO)C(=O)c2cc(NC(=O)Nc3ccc(F)cc3)ccc2O[C@@H](C)CCCCO[C@@H]1CN(C)Cc1ccc2c(c1)OCO2,2.7,49.9,29.5,7.7,1.2,-1.6
CNC(=O)C[C@@H]1CC[C@H]2[C@H](COc3ccc(NC(=O)Cc4cccs4)cc3C(=O)N2C)O1,0.3,-9.1,-4.8,9.7,/,/
Cc1cccc(N(C(=O)Nc2ccc(Cl)cc2)C2=NCC(C)S2)n1 (centres undefined),-28.7*,0.8,2.3,-23.5,-2.2,1.7
COCC#Cc1cnc2c(c1)C(=O)N([C@H](C)CO)C[C@@H](C)[C@H](CN(C)C(=O)Cc1ccccc1)O2,-2.1,3.5,-11.5,-8.1,31.4*,12.5
CCN(CC)CCN(C(=O)c1ccccc1OC)c1nc2ccc(F)cc2s1,-22.3*,/,/,/,-1.7,1.5
CN1CCCCN2[C@@H](CO)[C@@H](c3ccc(C#CC4(O)CCCC4)cc3)[C@@H]2C1,5.9,9.4,7.7,6.0,-2.9,92.0*
Clc1ccc(SCc2cn3ccccc3n2)cc1,-27.8*,/,/,5.5,58.0*,2.5
O=C(O)c1cccnc1Sc1ccccc1Cl,5.6,-1.1,-3.9,7.5,-6.3,-4.3
CS(=O)(=O)c1ccc(Cl)c(NC(=O)CSc2n[nH]c(N)n2)c1,5.7,1.2,32.4,3.0,-2.8,-3.2
O=C1OCCOC2CCCc3oc(C4=CCCCC4)c1c32 (centres undefined),6.5,/,/,/,33.5*,-6.3
C[C@@H]1CCCCO[C@@H](CN(C)C)[C@H](C)CN([C@@H](C)CO)C(=O)c2cc(NC(=O)CCC(F)(F)F)ccc2O1,2.8,2.4,-38.6,3.6,17.2*,-5.0
CCNC(=O)CC1C(=O)N(c2ccc(F)cc2)C(=S)N1CCc1ccncc1 (centres undefined),12.5,/,/,5.4,-1.7,0.3
Cc1nnc(N(C)C(=O)c2cccnc2)s1,/,0.0,86.6*,4.9,/,/
CCOc1ccc(Nc2nc3cc(S(=O)(=O)CC)ccc3o2)cc1,9.8,-0.4,-24.4,-2.9,17.7*,-4.2
COC(=O)c1ccc(CSc2nc(N3CCOCC3)c3c(c2C#N)CC(C)(C)OC3)o1,/,-1.4,80.8*,-8.3,/,/
CC(C)CC(=O)/C(=C\c1ccc(Cl)cc1Cl)n1cncn1,/,7.0,4.3,60.3*,/,/
SMILES,Ecoli rRNA inh,Cneo AK release,C2C12 statin,PGC1a acetyl inh,SIRT5 block,S100A4 inh HTS
CS(=O)(=O)N1C2CN(CC3CC3)CC1C2c1ccc(Br)cc1 (centres undefined),-1.7,/,/,/,/,/
CCCCCCC1CC(=O)NC(=S)N1 (centres undefined),7.5,/,/,62.8*,1.9,-4.7
CCN1CCN(c2ccc(S(=O)(=O)N3CCCCC3)cc2NC(=O)/C=C/c2cccc(OC)c2OC)CC1,-20.2*,0.3,/,/,0.0,37.7
N#Cc1cc(-c2ccccc2)nnc1Sc1ccc(Cl)cc1,/,0.3,112.5*,-5.9,/,/
O=C(COC(=O)C1CCN(C(=O)c2ccc(Cl)cc2)CC1)Nc1ccccc1F,-17.1*,0.3,-0.1,/,-2.8,-3.0
COc1cccc2c1C(=O)c1c(O)c3c(c(O)c1C2=O)C[C@@](O)(C(C)=O)C[C@@H]3O[C@H]1C[C@H](N)[C@H](O)[C@H](C)O1,25.1,-1.4,-166.8,50.9*,0.3,+
C[C@H]1CN([C@@H](C)CO)C(=O)c2ccccc2-c2ccccc2CO[C@@H]1CN(C)Cc1ccc(C(F)(F)F)cc1,-5.2,/,/,-11.6,16.3*,-18.4
CSc1ccccc1C(=O)NCCCn1ccnc1,19.4,5.9,1.9,16.4,-2.4,2.6
CCC(=O)Nc1ccc2c(c1)OC[C@H](C)N(Cc1ccccc1OC)C[C@H](C)[C@H](OC)CN(C)C2=O,0.7,-3.2,-15.1,-8.2,8.9,-0.5
COC(=O)[C@@H]1[C@@H](CO)[C@@H]2Cn3c(ccc(-c4cccc(F)c4)c3=O)[C@@H]2N1S(C)(=O)=O,-2.7,-3.5,-8.0,/,-19.7,7.6
COC(CNC(=O)c1ccc2c(=O)n(Cc3ccc4c(c3)OCO4)c(=S)[nH]c2c1)OC,5.4,-2.9,13.3,/,16.0*,-2.2
Clc1ccc(CN2CCN(/N=C/c3ccco3)CC2)cc1,/,0.3,4.5,-2.4,-1.9,-1.5
Cc1cc(C)cc(Cn2cc(CN3CC(N4CCN(CCO)CC4)CS3(=O)=O)nn2)c1 (centres undefined),8.5,/,/,/,29.3*,-6.4
CC1Cc2ccccc2N1C(=O)COC(=O)c1cccc(Br)c1 (centres undefined),-32.5*,-1.0,-16.0,3.9,-3.0,-5.1
Cc1cccc(-n2ncc3c(NCCc4ccc(S(N)(=O)=O)cc4)ncnc32)c1,-22.8,-2.1,104.8*,-10.8,-1.6,-1.1
C[C@@H]1CN([C@H](C)CO)C(=O)CCCn2cc(nn2)CO[C@@H]1CN(C)S(=O)(=O)c1ccc(F)cc1,1.1,7.7,-3.3,5.1,-0.3,-4.6
Cc1[nH]c(SCC(=O)Nc2cc(S(C)(=O)=O)ccc2Cl)nc1Cc1ccccc1,-21.7*,-0.8,1.0,/,-2.8,-2.0
CC(=O)N(C)C[C@H]1Oc2ncc(-c3ccc(C#N)cc3)cc2C(=O)N([C@@H](C)CO)C[C@@H]1C,7.8,-0.7,-3.5,-10.4,-2.6,-1.4

# Screens: PubChem, Broad Institute
